Laboratory results published in ChEMBL document CHEMBL4334542, “Antimalarial N 1,N 3-Dialkyldioxonaphthoimidazoliums: Synthesis, Biological Activity, and Structure-activity Relationships” (ACS Med Chem Lett, 2020).
The source made the active and inactive calls. The calls are words filed in the database; no cut-off is given here.

Key:
Plasmodium falciparum [1] = experiment: Antimalarial activity against Plasmodium falciparum NF54 late gametocytes transfected with luciferase gene incubated for 48 hrs by luciferase reporter gene assay; type: functional, organism-based; conditions: NF54, 48 h
How it was run: (§1)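 Gametocytes of NF54-Pfs16-GFP-Luc, early (>95% stage II/III) or late (>90% stage IV/V); luciferase read-out. IC50 is the concentration giving 50% reduction of luminescence; mean ± SEM of n = 3 independent biological replicates.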

Plasmodium falciparum [2] = experiment: Antimalarial activity against Plasmodium falciparum NF54 early gametocytes transfected with luciferase gene incubated for 48 hrs by luciferase reporter gene assay; type: functional, organism-based; conditions: NF54, 48 h; how it was run: as §1
Plasmodium falciparum [3] = experiment: Antimalarial activity against asexual stage of Plasmodium falciparum Dd2 infected in erythrocytes assessed as reduction in parasite growth incubated for 48 hrs under hypoxic condition by Hoechst 33342 staining based flow cytometry; type: functional, organism-based; conditions: Dd2, 48 h
How it was run: (§2)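 Asexual Dd2 and 3D7 parasites in erythrocytes; DNA content of infected cells measured by Hoechst 33342 staining and FACS. IC50 is the concentration giving 50% of the net fluorescence of untreated control cultures; mean ± SD of n = 3 separate determinations.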

CHO-K1 = experiment: Cytotoxicity against CHOK1 cells assessed as reduction in cell viability incubated for 48 hrs by CellTiter 96 aqueous one solution assay; type: cell-based; conditions: Cricetulus griseus, CHO-K1, 48 h
How it was run: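 Cell growth measured by a tetrazolium dye assay. IC50 is the concentration reducing growth by 50% relative to untreated cultures; mean ± SD of n = 3 separate determinations.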

Plasmodium falciparum [4] = experiment: Antimalarial activity against asexual stage of Plasmodium falciparum 3D7 infected in erythrocytes assessed as reduction in parasite growth incubated for 48 hrs under hypoxic condition by Hoechst 33342 staining based flow cytometry; type: functional, organism-based; conditions: 3D7, 48 h; how it was run: as §2
Plasmodium falciparum [5] = experiment: Antimalarial activity against asexual stage of Plasmodium falciparum NF54 assessed as reduction in parasite growth incubated for 96 hrs by SYBR Green I dye-based fluorescence assay; type: functional, organism-based; conditions: NF54, 96 h
How it was run: (§3)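 Asexual NF54, K1 and W2 parasites; proliferation read as SYBR Green I fluorescence. IC50 is the concentration giving 50% of the net SYBR Green I fluorescence of untreated control cultures; mean ± SEM of n = 3 independent biological replicates.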

Plasmodium falciparum [6] = experiment: Antimalarial activity against Plasmodium falciparum K1 incubated for 48 hrs by [3H]-hypoxanthine incorporation assay; type: functional, organism-based
Plasmodium falciparum [7] = experiment: Antimalarial activity against Plasmodium falciparum NF54 incubated for 48 hrs by [3H]-hypoxanthine incorporation assay; type: functional, organism-based
Plasmodium falciparum [8] = experiment: Antimalarial activity against Plasmodium falciparum TM90C2B incubated for 48 hrs by [3H]-hypoxanthine incorporation assay; type: functional, organism-based
Plasmodium falciparum [9] = experiment: Antimalarial activity against asexual stage of Plasmodium falciparum K1 assessed as reduction in parasite growth incubated for 96 hrs by SYBR Green I dye-based fluorescence assay; type: functional, organism-based; conditions: K1, 96 h; how it was run: as §3
Plasmodium falciparum [10] = experiment: Antimalarial activity against asexual stage of Plasmodium falciparum NF54 assessed as reduction in parasite growth at 1 uM incubated for 96 hrs by SYBR Green I dye-based fluorescence assay relative to control; type: functional; design: scale not given: the % may be the effect or the level left
Plasmodium falciparum [11] = experiment: Antimalarial activity against asexual stage of Plasmodium falciparum 3D7 infected in O-positive erythrocytes assessed as reduction in parasite growth incubated for 72 hrs by SYBR Green I dye-based spectrophotometric analysis; type: functional, organism-based; conditions: 3D7, 72 h
Plasmodium falciparum [12] = experiment: Antimalarial activity against sexual stage of Plasmodium falciparum 3D7 gametocytes assessed as reduction in parasite growth incubated for 3 days by alamar blue staining based assay; type: functional, organism-based; conditions: 3D7, 72 h
Plasmodium falciparum [13] = experiment: Antimalarial activity against asexual stage of Plasmodium falciparum W2 assessed as reduction in parasite growth incubated for 96 hrs by SYBR Green I dye-based fluorescence assay; type: functional, organism-based; conditions: W2, 96 h
[14] = Redox cycling activity of the compound […] measured after 45 mins by phenol red reagent based horseradish peroxidase coupled assay
How it was run: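 Redox cycling EC50 determined by the phenol red horseradish peroxidase assay.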

IC50 (Plasmodium falciparum [1]) [nM]	IC50 (Plasmodium falciparum [2]) [nM]	Structure (SMILES)	IC50 (Plasmodium falciparum [3]) [nM]	IC50 (CHO-K1) [nM]	IC50 (Plasmodium falciparum [4]) [nM]	also measured
143	95	CN(C)c1ccc2nc3ccc(N(C)C)cc3[s+]c2c1 [METHYLENE BLUE ANHYDROUS]	–	–	–	–
–	–	Cc1n(C(C)C)c2c([n+]1C1CC1)C(=O)c1ccccc1C2=O	25	14600	15.8	–
–	–	CC1=CC(=O)c2ccccc2C1=O [MENADIONE]	–	–	–	Activity (Plasmodium falciparum [10]): 20 - 40%
–	–	CCOc1ccc(-[n+]2c3c(n(C)c2C)C(=O)c2ccccc2C3=O)cc1	–	–	–	EC50 (Plasmodium falciparum [11]): 1 nM; EC50 (Plasmodium falciparum [12]): 93 nM
174	361	CCCCCCCCCCCC[n+]1c2c(n(CC(C)C)c1C)C(=O)c1ccccc1C2=O	–	–	–	IC50 (Plasmodium falciparum [5]): 4.3 nM; IC50 (Plasmodium falciparum [13]): 5.5 nM; IC50 (Plasmodium falciparum [9]): 11.2 nM
–	–	CCCC[n+]1c2c(n(C)c1C)C(=O)c1ccccc1C2=O	14.1	13100	4.3	–
–	–	Cc1nc2c(n1C(C)C)C(=O)c1ccccc1C2=O	–	–	–	Activity [14]: inactive; Activity (Plasmodium falciparum [10]): <=50%
–	–	CCCn1c(C)nc2c1C(=O)c1ccccc1C2=O	–	–	–	Activity [14]: inactive; Activity (Plasmodium falciparum [10]): <=50%
–	–	CCCC[n+]1c2c(n(C(C)C)c1C)C(=O)c1ccccc1C2=O	14.9	80300	11.6	–
–	–	Cc1nc2c(n1C)C(=O)c1ccccc1C2=O	–	–	–	Activity [14]: inactive; Activity (Plasmodium falciparum [10]): <=50%
–	–	CCCn1c2c([n+](CCC)c1C)C(=O)c1ccccc1C2=O	11.3	16200	26.9	–
832	139	Cc1n(CC(C)C)c2c([n+]1C1CC1)C(=O)c1ccccc1C2=O	–	–	–	IC50 (Plasmodium falciparum [5]): 3.94 nM; IC50 (Plasmodium falciparum [13]): 2.55 nM; IC50 (Plasmodium falciparum [9]): 5.85 nM
–	–	CCCC[n+]1c2c(n(CCC)c1C)C(=O)c1ccccc1C2=O	20.9	26800	18.8	–
1020	33	CC[n+]1c2c(n(CC(C)C)c1C)C(=O)c1ccccc1C2=O	–	–	–	IC50 (Plasmodium falciparum [5]): 1.63 nM; IC50 (Plasmodium falciparum [13]): 1.62 nM; IC50 (Plasmodium falciparum [9]): 3.1 nM
–	–	CCC[n+]1c2c(n(C)c1C)C(=O)c1ccccc1C2=O	14.3	3900	4.8	–
689	229	Cc1n(CC(C)C)c2c([n+]1C(C)C)C(=O)c1ccccc1C2=O	–	–	–	IC50 (Plasmodium falciparum [5]): 2.36 nM; IC50 (Plasmodium falciparum [13]): 1.96 nM; IC50 (Plasmodium falciparum [9]): 4.22 nM
–	–	Cc1n(C)c2c([n+]1C)C(=O)c1ccccc1C2=O	26.5	5700	22.6	–
–	–	Cc1n(C)c2c([n+]1C(C)C)C(=O)c1ccccc1C2=O	16.1	4700	4.8	–
–	–	O=C1C=CC(=O)C=C1 [BENZOQUINONE]	–	–	–	Activity (Plasmodium falciparum [10]): 20 - 40%
–	–	COCC[n+]1c2c(n(Cc3cnccn3)c1C)C(=O)c1ccccc1C2=O [SEPANTRONIUM BROMIDE]	45.9	–	38.6	–
–	–	CCn1c2c([n+](CC)c1C)C(=O)c1ccccc1C2=O	19.1	14700	6	–

Structure (SMILES)	IC50 (Plasmodium falciparum [1]) [nM]	IC50 (Plasmodium falciparum [2]) [nM]	IC50 (Plasmodium falciparum [3]) [nM]	IC50 (CHO-K1) [nM]	IC50 (Plasmodium falciparum [4]) [nM]	also measured
C[C@H]1[C@H](OC(=O)CCC(=O)O)O[C@@H]2O[C@@]3(C)CC[C@H]4[C@H](C)CC[C@@H]1[C@@]24OO3 [ARTESUNATE]	259	63	13.3	–	22.8	IC50 (Plasmodium falciparum [5]): 3 nM; IC50 (Plasmodium falciparum [6]): 1.4 nM; IC50 (Plasmodium falciparum [7]): 3.2 nM; IC50 (Plasmodium falciparum [8]): 2.7 nM; IC50 (Plasmodium falciparum [9]): 3.26 nM
CCCCn1c2c([n+](CC)c1C)C(=O)c1ccccc1C2=O	320	268	9.1	37000	4.2	Activity [14]: Active; IC50 (Plasmodium falciparum [5]): 1.64 nM; IC50 (Plasmodium falciparum [6]): 1.8 nM; IC50 (Plasmodium falciparum [7]): 1 nM; IC50 (Plasmodium falciparum [13]): 2.88 nM; IC50 (Plasmodium falciparum [8]): 1.4 nM; IC50 (Plasmodium falciparum [9]): 2.4 nM
